Experiments:
Type in all cases: functional
P19 [1] = assay: Percent aggregation of mouse embryonal carcinoma (P19) cells 10e-6 M concentration in culture medium
Method in brief: (§1)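 P19 mouse embryonal carcinoma cells grown in α-MEM with 7.5% calf serum, 2.5% fetal calf serum and gentamycin at 37 °C, 5% CO2. Cells trypsinized, replated at 2×10^5 cells/mL, dosed from DMSO stock at 10⁻⁶ M final, redosed with fresh medium after 2 days, diluted 3 days later and counted 2 days after that. Read-out is percent of aggregates with neural outgrowth. Run in triplicate.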

HL-60 = assay: Percent differentiation of human promyelocytic leukemia (HL60) cells at 10e -6M concentration in culture medium
Method in brief: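 HL60 cells in RPMI-1640 with 10% FBS, 2 mM L-glutamine and gentamycin were exposed for 4 days to compound at 10⁻⁶ M final, diluted from a DMSO stock, at 1×10^5 cells/mL. Differentiation was scored by NBT reduction: 30 min at 37 °C with 0.2% NBT plus 200 ng/mL PMA. At least 200 cells were counted by light microscopy, blue cells scored as differentiated.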

P19 [2] = assay: percent aggregation of mouse embryonal carcinoma (P19) cells 10e -6M concentration in culture medium; method in brief: as §1

| Compound | Aggregates (P19 [1]) [%] | Differentiation (HL-60) [%] | Aggregation (P19 [2]) [%] |
| --- | --- | --- | --- |
| COC(=O)c1ccc(Cl)c(NC(=O)c2cnc3c(n2)C(C)(C)CC3(C)C)c1 | 0 | 4 |  |
| CC1(C)CCC(C)(C)c2nc(C(=O)Nc3ccc(C(=O)O)cc3)cnc21 | 70 | 73 |  |
| CC1(C)CC(C)(C)c2nc(C(=O)Nc3cc(C(=O)O)ccc3Cl)cnc21 | 2 | 20 |  |
| CC1=C(/C=C/C(C)=C/C=C/C(C)=C/C(=O)O)C(C)(C)CCC1 [TRETINOIN] |  | 91 | 86 |
| COC(=O)c1cc(NC(=O)c2cnc3c(n2)C(C)(C)CC3(C)C)cc(C(=O)OC)c1 | 1 | 4 |  |
| COC(=O)c1cccc(NC(=O)c2cnc3c(n2)C(C)(C)CC3(C)C)c1 | 2 | 0 |  |
| CC1=C(/C=C/C(C)=C/C(=O)Nc2ccc(C(=O)O)cc2)C(C)(C)CCC1 | 68 | 79 |  |
| CC1(C)CC(C)(C)c2nc(C(=O)Nc3cc(C(=O)O)cc(C(=O)O)c3)cnc21 | 2 | 2 |  |
| COc1cc(C(=O)O)ccc1NC(=O)c1cnc2c(n1)C(C)(C)CC2(C)C | 0 | 6 |  |
| CN(C(=O)c1cnc2c(n1)C(C)(C)CCC2(C)C)c1ccc(C(=O)O)cc1 | 0 | 15 |  |
| CC1(C)CC(C)(C)c2nc(C(=O)Nc3ccc(C(=O)O)cc3)cnc21 | 67 | 46 |  |
| COC(=O)c1cccc(NC(=O)c2cnc3c(n2)C(C)(C)CCC3(C)C)c1 | 0 | 6 |  |
| CC1(C)CC(C)(C)c2nc(C(=O)Nc3cccc(C(=O)O)c3)cnc21 | 0 | 0 |  |
| COc1ccc(C(=O)O)cc1NC(=O)c1cnc2c(n1)C(C)(C)CC2(C)C | 0 | 3 |  |
| COc1cc(C(=O)O)ccc1NC(=O)/C=C(C)/C=C/C1=C(C)CCCC1(C)C | 2 | 9 |  |
| COc1cc(C(=O)O)ccc1NC(=O)c1cnc2c(n1)C(C)(C)CCC2(C)C | 0 | 30 |  |
| COC(=O)c1ccc(OC)c(NC(=O)c2cnc3c(n2)C(C)(C)CCC3(C)C)c1 | 0 | 0 |  |
| CC1=C(/C=C/C(C)=C/C(=O)N(C)c2ccc(C(=O)O)cc2)C(C)(C)CCC1 | 1 | 4 |  |
| COC(=O)c1ccc(N(C)C(=O)c2cnc3c(n2)C(C)(C)CC3(C)C)cc1 | 0 | 7 |  |
| CC1(C)CCC(C)(C)c2nc(C(=O)Nc3cccc(C(=O)O)c3)cnc21 | 1 | 2 |  |
| COC(=O)c1ccc(NC(=O)c2cnc3c(n2)C(C)(C)CC3(C)C)cc1 | 52 | 43 |  |
| COC(=O)c1ccc(OC)c(NC(=O)c2cnc3c(n2)C(C)(C)CC3(C)C)c1 | 0 | 1 |  |
| CC1(C)CC(C)(C)c2nc(C(=O)Nc3ccc(C(=O)O)c(Cl)c3)cnc21 | 60 | 67 |  |
| CC1(C)CCC(C)(C)c2nc(C(=O)Oc3ccc(C(=O)O)cc3)cnc21 |  | 47 | 0 |
| COC(=O)c1ccc(NC(=O)c2cnc3c(n2)C(C)(C)CC3(C)C)cc1Cl | 50 | 69 |  |
| COC(=O)c1ccc(Cl)c(NC(=O)c2cnc3c(n2)C(C)(C)CCC3(C)C)c1 | 0 | 7 |  |
| COC(=O)c1ccc(NC(=O)c2cnc3c(n2)C(C)(C)CCC3(C)C)cc1 | 75 | 76 |  |
| COC(=O)c1ccc(NC(=O)c2cnc3c(n2)C(C)(C)CC3(C)C)c(OC)c1 | 0 | 13 |  |
| COC(=O)c1cc(NC(=O)c2cnc3c(n2)C(C)(C)CCC3(C)C)cc(C(=O)OC)c1 | 0 | 2 |  |
| COC(=O)c1ccc(NC(=O)c2cnc3c(n2)C(C)(C)CCC3(C)C)cc1Cl | 74 | 47 |  |

Source: ChEMBL document CHEMBL1131054, “Synthesis and structure-activity relationships of 2-pyrazinylcarboxamidobenzoates and beta-ionylideneacetamidobenzoates with retinoidal activity” (1998)
